Data reported in ChEMBL document CHEMBL5724801, “EUbOPEN Chemogenomics Library - Multiplex” (2024).
Several values for one entry are separate records, joined by “and”; a condition that tells them apart may be missing. Equal values may be shown once.

Tested on: HEK-293T
Test: Multiplex assay against HEK293T
Format: toxicity, cell-based
Conditions: human
Procedure, shortened: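 Hoechst33342, BioTracker Green Microtubule Cytoskeleton Dye, MitoTracker Red and Annexin V Alexa Fluor 680 were added to live cells at seeding, and imaging on a CQ1 microscope at 37°C and 5% CO2 followed compound addition. Gating by CellPathfinder machine learning separated cells into Hoechst high-intensity objects or normal cells, then normal cells into healthy, pyknosed or fragmented nuclei, then pyknosed cells into mitotic or apoptotic. Per cents of healthy-nucleus cells are reported for the tubulin, mitochondrial-mass and membrane-permeability phenotypes.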

[1] = 12 h, 1 µM, compound concentration 1 uM
[2] = 12 h, 10 µM, compound concentration 10 uM
[3] = 24 h, 1 µM, compound concentration 1 uM
[4] = 24 h, 10 µM, compound concentration 10 uM
[5] = 48 h, 1 µM, compound concentration 1 uM
[6] = 48 h, 10 µM, compound concentration 10 uM

Compound: Br.CS(=O)(=O)Nc1c(O)ccc2c1CCCC2C1=NCCN1 (stereo not given)
- Population Apoptotic (%) [1]: 40% and 43%
- Population Fragmented Nuclei (%) [1]: 7% and 5%
- Population Healthy Nuclei (%) [1]: 80% and 81%
- Population Hoechst High Intensity Objects (%) [1]: 5% and 8%
- Population Membrane Permeable-Phenotype (%) [1]: 0%
- Population Mitochondria Different-Phenotype (%) [1]: 45% and 52%
- Population Mitotic Cells (%) [1]: 59% and 56%
- Population Normal (%) [1]: 94% and 91%
- Population Pyknosed Nuclei (%) [1]: 12%
- Population Tubulin-Different-Phenotype (%) [1]: 26% and 18%
- Total Cell Count [1]: 407 and 334
- Population Apoptotic (%) [2]: 48% and 55%
- Population Fragmented Nuclei (%) [2]: 8% and 6%
- Population Healthy Nuclei (%) [2]: 76% and 79%
- Population Hoechst High Intensity Objects (%) [2]: 12% and 14%
- Population Membrane Permeable-Phenotype (%) [2]: 0%
- Population Mitochondria Different-Phenotype (%) [2]: 60% and 67%
- Population Mitotic Cells (%) [2]: 52% and 44%
- Population Normal (%) [2]: 87% and 85%
- Population Pyknosed Nuclei (%) [2]: 14%
- Population Tubulin-Different-Phenotype (%) [2]: 33% and 26%
- Total Cell Count [2]: 381 and 292
- Population Apoptotic (%) [3]: 38% and 55%
- Population Fragmented Nuclei (%) [3]: 10% and 6%
- Population Healthy Nuclei (%) [3]: 79% and 80%
- Population Hoechst High Intensity Objects (%) [3]: 5% and 8%
- Population Membrane Permeable-Phenotype (%) [3]: 1% and 0%
- Population Mitochondria Different-Phenotype (%) [3]: 34% and 41%
- Population Mitotic Cells (%) [3]: 61% and 44%
- Population Normal (%) [3]: 94% and 91%
- Population Pyknosed Nuclei (%) [3]: 10% and 13%
- Population Tubulin-Different-Phenotype (%) [3]: 21% and 17%
- Total Cell Count [3]: 549 and 387
- Population Apoptotic (%) [4]: 30% and 34%
- Population Fragmented Nuclei (%) [4]: 11%
- Population Healthy Nuclei (%) [4]: 75% and 77%
- Population Hoechst High Intensity Objects (%) [4]: 6% and 11%
- Population Membrane Permeable-Phenotype (%) [4]: 0%
- Population Mitochondria Different-Phenotype (%) [4]: 40% and 46%
- Population Mitotic Cells (%) [4]: 69% and 65%
- Population Normal (%) [4]: 93% and 88%
- Population Pyknosed Nuclei (%) [4]: 12% and 10%
- Population Tubulin-Different-Phenotype (%) [4]: 23% and 21%
- Total Cell Count [4]: 451 and 377
- Population Apoptotic (%) [5]: 12% and 29%
- Population Fragmented Nuclei (%) [5]: 14% and 11%
- Population Healthy Nuclei (%) [5]: 78%
- Population Hoechst High Intensity Objects (%) [5]: 4% and 6%
- Population Membrane Permeable-Phenotype (%) [5]: 0%
- Population Mitochondria Different-Phenotype (%) [5]: 20% and 22%
- Population Mitotic Cells (%) [5]: 87% and 70%
- Population Normal (%) [5]: 95% and 93%
- Population Pyknosed Nuclei (%) [5]: 7% and 9%
- Population Tubulin-Different-Phenotype (%) [5]: 14% and 12%
- Total Cell Count [5]: 859 and 532
- Population Apoptotic (%) [6]: 34% and 48%
- Population Fragmented Nuclei (%) [6]: 16% and 14%
- Population Healthy Nuclei (%) [6]: 76% and 79%
- Population Hoechst High Intensity Objects (%) [6]: 4%
- Population Membrane Permeable-Phenotype (%) [6]: 1% and 0%
- Population Mitochondria Different-Phenotype (%) [6]: 22% and 27%
- Population Mitotic Cells (%) [6]: 65% and 51%
- Population Normal (%) [6]: 95%
- Population Pyknosed Nuclei (%) [6]: 6% and 5%
- Population Tubulin-Different-Phenotype (%) [6]: 12% and 11%
- Total Cell Count [6]: 671 and 584

Compound: O=C1c2c(Br)c(Br)c(Br)c(Br)c2C(=O)N1c1ncc[nH]1
- Population Apoptotic (%) [1]: 13.1% and 15.91%
- Population Fragmented Nuclei (%) [1]: 2.88% and 4.84%
- Population Healthy Nuclei (%) [1]: 55.33% and 24.19%
- Population Hoechst High Intensity Objects (%) [1]: 0%
- Population Membrane Permeable-Phenotype (%) [1]: 0.52% and 0%
- Population Mitochondria Different-Phenotype (%) [1]: 30.21% and 20%
- Population Mitotic Cells (%) [1]: 86.9% and 84.09%
- Population Normal (%) [1]: 100%
- Population Pyknosed Nuclei (%) [1]: 41.79% and 70.97%
- Total Cell Count [1]: 347 and 124
- Population Apoptotic (%) [2]: 11.88% and 18.7%
- Population Fragmented Nuclei (%) [2]: 3.09% and 4.38%
- Population Hoechst High Intensity Objects (%) [2]: 0.28% and 0%
- Population Membrane Permeable-Phenotype (%) [2]: 0.82% and 0%
- Population Mitochondria Different-Phenotype (%) [2]: 30.74% and 20%
- Population Mitotic Cells (%) [2]: 88.12% and 81.3%
- Population Normal (%) [2]: 99.72% and 100%
- Population Pyknosed Nuclei (%) [2]: 28.37% and 76.88%
- Total Cell Count [2]: 357 and 160
- Population Apoptotic (%) [3]: 7.29% and 20.59%
- Population Fragmented Nuclei (%) [3]: 2.82% and 1.69%
- Population Healthy Nuclei (%) [3]: 81.23% and 40.68%
- Population Hoechst High Intensity Objects (%) [3]: 0%
- Population Membrane Permeable-Phenotype (%) [3]: 0.41% and 0%
- Population Mitochondria Different-Phenotype (%) [3]: 13.29% and 6.25%
- Population Mitotic Cells (%) [3]: 92.71% and 79.41%
- Population Normal (%) [3]: 100%
- Population Tubulin-Different-Phenotype (%) [3]: 8.59% and 6.25%
- Population Apoptotic (%) [4]: 15.38% and 16.98%
- Population Fragmented Nuclei (%) [4]: 2.6% and 2.87%
- Population Healthy Nuclei (%) [4]: 81.63% and 36.21%
- Population Hoechst High Intensity Objects (%) [4]: 0%
- Population Membrane Permeable-Phenotype (%) [4]: 0.42% and 0%
- Population Mitochondria Different-Phenotype (%) [4]: 15.71% and 7.94%
- Population Mitotic Cells (%) [4]: 84.62% and 83.02%
- Population Normal (%) [4]: 100%
- Population Tubulin-Different-Phenotype (%) [4]: 7.64% and 3.17%
- Population Apoptotic (%) [5]: 5.76% and 12.5%
- Population Fragmented Nuclei (%) [5]: 3.26% and 4.05%
- Population Healthy Nuclei (%) [5]: 88.03% and 68.21%
- Population Hoechst High Intensity Objects (%) [5]: 0% and 2.26%
- Population Membrane Permeable-Phenotype (%) [5]: 3.85% and 1.69%
- Population Mitochondria Different-Phenotype (%) [5]: 10.61% and 18.64%
- Population Mitotic Cells (%) [5]: 94.24% and 87.5%
- Population Normal (%) [5]: 100% and 97.74%
- Population Apoptotic (%) [6]: 13.95% and 14.89%
- Population Fragmented Nuclei (%) [6]: 5.46% and 4.92%
- Population Healthy Nuclei (%) [6]: 88.11% and 79.67%
- Population Hoechst High Intensity Objects (%) [6]: 0% and 0.97%
- Population Membrane Permeable-Phenotype (%) [6]: 6.62% and 4.53%
- Population Mitochondria Different-Phenotype (%) [6]: 10.78% and 11.11%
- Population Mitotic Cells (%) [6]: 86.05% and 85.11%
- Population Normal (%) [6]: 100% and 99.03%
- Population Pyknosed Nuclei (%) [6]: 6.43% and 15.41%
